Source: ChEMBL document CHEMBL1143758, “Antitumor studies. part 3: design, synthesis, antitumor activity, and molecular docking study of novel 2-methylthio-, 2-amino-, and 2-(N-substituted amino)-10-alkyl-2-deoxo-5-deazaflavins” (Bioorg Med Chem, 2007)
In brackets after ≈: the same amount, converted by molar mass.

Key:
CCRF-HSB-2 = assay: Antitumor activity against human CCRF-HSB2 cells by modified MTT assay; type: functional, cell-based
KB = assay: Antitumor activity against human KB cells by modified MTT assay; type: functional, cell-based
Human alphaherpesvirus 1 = assay: Antiviral activity against HSV1 in HELF cells assessed as reduction of virus plaque formation; type: functional; conditions: Human alphaherpesvirus 1, HELF; read-out: ED50 (the source's name)
How it was run: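 In vitro plaque-reduction test against HSV-1, run with an acyclovir positive control. The value is reported as ED50, the minimum concentration that reduces virus plaque formation by 50%.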

Compound	IC50 (CCRF-HSB-2) [µg/mL]	IC50 (KB) [µg/mL]	EC50 (Human alphaherpesvirus 1) [µg/mL]
CSc1nc2n(C)c3cc(C)c(C)cc3cc-2c(=O)n1	7.06 (≈ 24.7 µM)	11.4 (≈ 39.9 µM)	
COc1ccc(OC)c2c1cc1c(=O)nc(SC)nc-1n2C	4.84 (≈ 15.3 µM)	8.75 (≈ 27.6 µM)	20 (≈ 63 µM)
COc1ccc2c(c1)cc1c(=O)nc(N3CCOCC3)nc-1n2C	24.5 (≈ 75.1 µM)	38.3 (≈ 117 µM)	
Cc1ccc2c(c1)cc1c(=O)nc(N3CCCCC3)nc-1n2C	25.2 (≈ 81.7 µM)	32.7 (≈ 106 µM)	
CSc1nc2n(C)c3c(C)cccc3cc-2c(=O)n1	15.3 (≈ 56.4 µM)	12 (≈ 44.2 µM)	
CCn1c2nc(N3CCOCC3)nc(=O)c-2cc2cc(C)ccc21	27.7 (≈ 85.4 µM)	50.8 (≈ 157 µM)	
COc1ccc2cc3c(=O)nc(SC)nc-3n(C)c2c1	5.92 (≈ 20.6 µM)	7.69 (≈ 26.8 µM)	
CN1CCN(c2nc3n(C)c4ccc(Cl)cc4cc-3c(=O)n2)CC1	7.4 (≈ 21.5 µM)	16.6 (≈ 48.3 µM)	
Cc1cc2cc3c(=O)nc(N4CCOCC4)nc-3n(C)c2cc1C	6 (≈ 18.5 µM)	8.8 (≈ 27.1 µM)	
COc1ccc2c(c1)cc1c(=O)nc(N3CCN(C)CC3)nc-1n2C	12.6 (≈ 37.1 µM)	27 (≈ 79.6 µM)	
CCn1c2nc(SC)nc(=O)c-2cc2cc(C)ccc21	1.82 (≈ 6.38 µM)	1.73 (≈ 6.06 µM)	4 (≈ 14 µM)
COc1ccc2c(c1)cc1c(=O)nc(SC)nc-1n2C	9.27 (≈ 32.3 µM)	9.82 (≈ 34.2 µM)	
Cn1c2nc(N3CCCCC3)nc(=O)c-2cc2cc(Cl)ccc21	69.4 (≈ 211 µM)	82.6 (≈ 251 µM)	
Cn1c2nc(N3CCOCC3)nc(=O)c-2cc2cc(Cl)ccc21	96.1 (≈ 291 µM)	52.7 (≈ 159 µM)	
COc1ccc2c(c1)cc1c(=O)[nH]c(=O)nc-1n2C	37.1 (≈ 144 µM)	10 (≈ 38.9 µM)	

The remaining lines, values ahead:

IC50 (CCRF-HSB-2) [µg/mL]	IC50 (KB) [µg/mL]	EC50 (Human alphaherpesvirus 1) [µg/mL]	Compound
22.6 (≈ 88.9 µM)	20.1 (≈ 79 µM)		CN(C)c1nc2n(C)c3ccccc3cc-2c(=O)n1
35.6 (≈ 125 µM)	23.6 (≈ 83 µM)		COc1ccc2c(c1)cc1c(=O)nc(N(C)C)nc-1n2C
46.4 (≈ 161 µM)	58.5 (≈ 203 µM)		CN(C)c1nc2n(C)c3ccc(Cl)cc3cc-2c(=O)n1
13.7 (≈ 60.6 µM)	17.9 (≈ 79.1 µM)		Cn1c2nc(N)nc(=O)c-2cc2ccccc21
14.3 (≈ 59.5 µM)	44.5 (≈ 185 µM)		Cc1ccc2c(c1)cc1c(=O)nc(N)nc-1n2C
6.04 (≈ 21.4 µM)	7.31 (≈ 25.9 µM)		CCCCNc1nc2n(C)c3ccccc3cc-2c(=O)n1
34.9 (≈ 123 µM)	34.3 (≈ 121 µM)		CN(CCO)c1nc2n(C)c3ccccc3cc-2c(=O)n1
26.3 (≈ 88.2 µM)	23.5 (≈ 78.8 µM)		CCn1c2nc(N(C)CCO)nc(=O)c-2cc2ccccc21
9.5 (≈ 30.4 µM)	25.1 (≈ 80.4 µM)		CCn1c2nc(N(C)CCO)nc(=O)c-2cc2cc(C)ccc21
24.7 (≈ 83.9 µM)	32 (≈ 109 µM)		Cn1c2nc(N3CCCCC3)nc(=O)c-2cc2ccccc21
39 (≈ 124 µM)	36 (≈ 115 µM)		COc1ccc2cc3c(=O)nc(N(C)CCO)nc-3n(C)c2c1
> 100	68.1 (≈ 230 µM)		Cn1c2nc(N3CCOCC3)nc(=O)c-2cc2ccccc21
5.9 (≈ 19.1 µM)	8.44 (≈ 27.3 µM)		CN1CCN(c2nc3n(C)c4ccccc4cc-3c(=O)n2)CC1
7.07 (≈ 26.1 µM)	5.42 (≈ 20 µM)	20 (≈ 73.7 µM)	CCn1c2nc(SC)nc(=O)c-2cc2ccccc21
9.87 (≈ 33.8 µM)	21.5 (≈ 73.7 µM)		CSc1nc2n(C)c3ccc(Cl)cc3cc-2c(=O)n1
8.9 (≈ 26.3 µM)	7.9 (≈ 23.3 µM)		CCCCCCCCNc1nc2n(C)c3ccccc3cc-2c(=O)n1
1.91 (≈ 7.42 µM)	1.97 (≈ 7.66 µM)	0.8 (≈ 3.11 µM)	CSc1nc2n(C)c3ccccc3cc-2c(=O)n1
1.96 (≈ 7.3 µM)	3.96 (≈ 14.8 µM)		CCn1c2nc(N(C)C)nc(=O)c-2cc2ccccc21
16.4 (≈ 61.1 µM)	24.8 (≈ 92.4 µM)		Cc1ccc2c(c1)cc1c(=O)nc(N(C)C)nc-1n2C
11.3 (≈ 39.7 µM)	14 (≈ 49.2 µM)		CCn1c2nc(NCCO)nc(=O)c-2cc2ccccc21
1.64 (≈ 6.83 µM)	1 (≈ 4.16 µM)	4 (≈ 16.6 µM)	CCn1c2nc(N)nc(=O)c-2cc2ccccc21
9.57 (≈ 35.3 µM)	9.27 (≈ 34.2 µM)		CSc1nc2n(C)c3ccc(C)cc3cc-2c(=O)n1
